Measured values from ChEMBL document CHEMBL2086320, “New synthetic inhibitors of fatty acid synthase with anticancer activity” (J Med Chem, 2012).
The source made the active and inactive calls. The rule behind the calls is not given here.

Experiments:
Mus musculus [1] = experiment: Toxicity against C57BL/6J mouse assessed as signs of suffering at 30 to 75 mg/kg, ip administered as single dose measured after 24 hrs; type: organism-based; parameters: dose 30-75 mg/kg, route intraperitoneal; details: in vivo
How it was run: (§1)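 Male C57BL/6J mice, 12 weeks, 23-25 g, acclimatized one week on standard chow, 12 h/12 h light/dark, 22 °C; 4 per group. Fasted 12 h during dark cycle, then one i.p. injection (0.5 mL) of compound or vehicle (DMSO dissolved in RPMI 1640). Free access to chow for 24 h, then body weight recorded and behaviour observed. Weight data mean ± SEM, n=4.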

FASN/HER2 (Homo sapiens) [2] = target: T1, FASN/HER2 (Homo sapiens) (UniProt P04626+P49327); experiment: Inhibition of FASN/HER2 in human SK-BR-3 cells assessed as reduction in p-AKT levels after 6 hrs by Western blot analysis; type: cell-based
T1 sequence (P04626 whole entry, looked up): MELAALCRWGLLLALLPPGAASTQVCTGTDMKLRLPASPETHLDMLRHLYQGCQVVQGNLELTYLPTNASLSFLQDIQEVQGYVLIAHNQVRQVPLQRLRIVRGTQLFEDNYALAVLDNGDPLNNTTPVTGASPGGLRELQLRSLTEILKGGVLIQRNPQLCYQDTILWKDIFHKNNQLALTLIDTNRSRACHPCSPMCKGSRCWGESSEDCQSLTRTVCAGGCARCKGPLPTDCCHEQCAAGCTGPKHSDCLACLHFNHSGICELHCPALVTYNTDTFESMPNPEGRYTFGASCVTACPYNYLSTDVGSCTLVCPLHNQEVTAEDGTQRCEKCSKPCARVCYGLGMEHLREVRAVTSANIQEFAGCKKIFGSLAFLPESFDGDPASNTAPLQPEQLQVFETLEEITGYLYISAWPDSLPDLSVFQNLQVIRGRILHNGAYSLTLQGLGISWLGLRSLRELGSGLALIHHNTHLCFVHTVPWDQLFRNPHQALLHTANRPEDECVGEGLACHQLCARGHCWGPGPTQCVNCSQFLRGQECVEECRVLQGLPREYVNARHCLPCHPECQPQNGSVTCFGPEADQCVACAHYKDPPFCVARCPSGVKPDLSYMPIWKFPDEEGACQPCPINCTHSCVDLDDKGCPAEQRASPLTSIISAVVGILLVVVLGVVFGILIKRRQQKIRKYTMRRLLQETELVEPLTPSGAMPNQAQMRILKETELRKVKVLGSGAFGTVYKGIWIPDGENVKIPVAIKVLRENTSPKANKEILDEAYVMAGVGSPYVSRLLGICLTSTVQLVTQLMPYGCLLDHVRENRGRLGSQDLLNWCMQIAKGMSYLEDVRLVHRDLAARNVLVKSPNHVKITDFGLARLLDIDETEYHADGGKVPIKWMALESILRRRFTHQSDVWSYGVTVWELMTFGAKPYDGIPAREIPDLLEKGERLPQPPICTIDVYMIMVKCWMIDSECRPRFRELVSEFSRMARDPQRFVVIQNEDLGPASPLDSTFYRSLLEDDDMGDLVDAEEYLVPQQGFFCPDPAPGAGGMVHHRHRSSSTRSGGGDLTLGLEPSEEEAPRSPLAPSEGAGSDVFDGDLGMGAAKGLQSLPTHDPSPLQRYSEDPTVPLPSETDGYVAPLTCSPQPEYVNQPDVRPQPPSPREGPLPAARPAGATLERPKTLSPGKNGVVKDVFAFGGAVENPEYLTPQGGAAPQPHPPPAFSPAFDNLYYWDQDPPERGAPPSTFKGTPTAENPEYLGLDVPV
T1 sequence (P49327 whole entry, looked up): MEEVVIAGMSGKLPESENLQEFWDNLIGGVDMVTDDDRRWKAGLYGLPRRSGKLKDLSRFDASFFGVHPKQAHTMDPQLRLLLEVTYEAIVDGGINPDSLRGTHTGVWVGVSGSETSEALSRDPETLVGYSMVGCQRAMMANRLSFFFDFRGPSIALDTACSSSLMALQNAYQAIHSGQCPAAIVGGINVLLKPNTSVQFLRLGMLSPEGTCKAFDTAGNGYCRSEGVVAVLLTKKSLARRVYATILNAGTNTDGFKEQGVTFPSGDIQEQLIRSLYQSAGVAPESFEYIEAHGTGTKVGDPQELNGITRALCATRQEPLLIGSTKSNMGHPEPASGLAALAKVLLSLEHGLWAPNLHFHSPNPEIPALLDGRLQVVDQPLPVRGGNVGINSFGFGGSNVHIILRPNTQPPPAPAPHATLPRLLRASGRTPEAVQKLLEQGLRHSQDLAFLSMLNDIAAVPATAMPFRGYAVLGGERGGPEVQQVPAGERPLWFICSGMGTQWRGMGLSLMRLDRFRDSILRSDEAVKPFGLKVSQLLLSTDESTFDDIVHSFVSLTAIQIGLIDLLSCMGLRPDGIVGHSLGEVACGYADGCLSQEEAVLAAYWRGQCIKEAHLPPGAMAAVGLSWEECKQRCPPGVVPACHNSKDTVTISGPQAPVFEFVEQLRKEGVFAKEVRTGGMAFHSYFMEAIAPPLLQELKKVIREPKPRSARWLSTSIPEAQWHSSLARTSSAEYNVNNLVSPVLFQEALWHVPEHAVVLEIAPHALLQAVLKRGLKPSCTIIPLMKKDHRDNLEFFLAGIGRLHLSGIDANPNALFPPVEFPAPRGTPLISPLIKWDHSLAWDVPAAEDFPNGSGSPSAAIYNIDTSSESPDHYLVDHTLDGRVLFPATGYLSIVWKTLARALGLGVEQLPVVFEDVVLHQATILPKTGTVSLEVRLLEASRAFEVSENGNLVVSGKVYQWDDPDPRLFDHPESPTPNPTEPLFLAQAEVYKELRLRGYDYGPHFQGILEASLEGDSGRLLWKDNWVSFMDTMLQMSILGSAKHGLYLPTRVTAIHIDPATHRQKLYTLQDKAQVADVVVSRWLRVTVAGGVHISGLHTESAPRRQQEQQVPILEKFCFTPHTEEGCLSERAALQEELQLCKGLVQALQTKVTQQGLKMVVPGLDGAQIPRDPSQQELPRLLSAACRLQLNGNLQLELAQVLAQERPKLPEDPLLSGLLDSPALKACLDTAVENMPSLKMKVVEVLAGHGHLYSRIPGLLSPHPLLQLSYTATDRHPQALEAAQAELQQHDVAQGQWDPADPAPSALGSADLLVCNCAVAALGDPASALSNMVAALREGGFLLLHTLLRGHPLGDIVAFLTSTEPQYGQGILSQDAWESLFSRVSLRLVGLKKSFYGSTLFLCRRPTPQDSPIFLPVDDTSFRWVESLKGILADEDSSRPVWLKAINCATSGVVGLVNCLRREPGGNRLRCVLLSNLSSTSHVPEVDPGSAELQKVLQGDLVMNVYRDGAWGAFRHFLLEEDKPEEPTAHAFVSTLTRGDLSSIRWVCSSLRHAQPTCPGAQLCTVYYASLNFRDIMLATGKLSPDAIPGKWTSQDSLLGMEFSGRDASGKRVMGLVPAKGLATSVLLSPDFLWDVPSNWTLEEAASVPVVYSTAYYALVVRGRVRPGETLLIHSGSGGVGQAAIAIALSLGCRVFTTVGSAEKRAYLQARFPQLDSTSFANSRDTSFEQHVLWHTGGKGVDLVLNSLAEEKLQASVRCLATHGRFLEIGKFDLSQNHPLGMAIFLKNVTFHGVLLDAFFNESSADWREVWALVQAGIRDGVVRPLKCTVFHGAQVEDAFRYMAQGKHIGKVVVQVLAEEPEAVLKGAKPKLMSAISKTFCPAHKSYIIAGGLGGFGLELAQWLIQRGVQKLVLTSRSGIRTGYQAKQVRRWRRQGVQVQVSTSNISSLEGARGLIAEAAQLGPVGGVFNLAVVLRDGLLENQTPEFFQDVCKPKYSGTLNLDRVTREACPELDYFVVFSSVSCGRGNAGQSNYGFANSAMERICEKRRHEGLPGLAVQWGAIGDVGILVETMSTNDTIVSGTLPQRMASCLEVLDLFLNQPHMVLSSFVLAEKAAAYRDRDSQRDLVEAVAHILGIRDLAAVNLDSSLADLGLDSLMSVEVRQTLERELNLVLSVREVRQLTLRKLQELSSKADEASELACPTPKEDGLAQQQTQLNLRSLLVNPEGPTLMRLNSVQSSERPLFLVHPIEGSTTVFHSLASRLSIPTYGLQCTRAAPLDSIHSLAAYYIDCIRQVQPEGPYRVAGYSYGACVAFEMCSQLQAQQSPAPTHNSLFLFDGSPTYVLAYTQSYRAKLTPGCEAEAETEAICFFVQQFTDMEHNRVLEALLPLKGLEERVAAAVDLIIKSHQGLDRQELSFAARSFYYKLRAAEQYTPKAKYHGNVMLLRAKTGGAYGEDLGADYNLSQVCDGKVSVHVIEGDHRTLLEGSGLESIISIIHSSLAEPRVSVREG
How it was run: (§2)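 SK-Br3 cells treated for set times (6, 12 or 24 h; p-HER2 also at 2 h), trypsinized, and lysed in Tris pH 7.5/EDTA/NaCl/PMSF buffer. Equal protein resolved by SDS-PAGE (3-8% gel for HER2 forms, 4-12% gel for AKT/ERK). Blots blocked in 2.5% milk/TBS-T, primary antibody overnight at 4 °C, HRP secondary, chemiluminescence; β-actin reprobe as loading control. At least two independent experiments.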

SK-BR-3 [3] = experiment: Effect on total AKT protein levels in human SKBR3 cells up to 24 hrs; type: functional, cell-based; how it was run: as §2
Mus musculus [4] = experiment: Toxicity against C57BL/6J mouse assessed as distress at 30 to 75 mg/kg, ip administered as single dose measured after 24 hrs; type: organism-based; parameters: dose 30-75 mg/kg, route intraperitoneal; details: in vivo; how it was run: as §1
Mus musculus [5] = experiment: Toxicity against C57BL/6J mouse assessed as change in food intake at 30 to 75 mg/kg, ip administered as single dose measured after 24 hrs; type: organism-based; parameters: dose 30-75 mg/kg, route intraperitoneal; details: in vivo; how it was run: as §1
BT-20 = experiment: Cytotoxicity against human BT20 cells; type: functional, cell-based
How it was run: (§3)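 MTT colorimetric assay: cells seeded at 5 or 7 x 10³ cells/well, attached overnight, then given fresh medium with a range of compound concentrations for 48 h at 37 °C, 5% CO2. MTT added for 3 h, formazan dissolved in DMSO, absorbance read at 570 or 540 nm. IC50 as mean±SEM from at least two independent experiments in duplicate or triplicate.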

[6] = Cytotoxicity against human HCC827 cells; type: functional, cell-based; how it was run: as §3
HepG2 = experiment: Cytotoxicity against human HepG2 cells; type: functional, cell-based; how it was run: as §3
PANC-1 = experiment: Cytotoxicity against human PANC1 cells; type: functional, cell-based; how it was run: as §3
[7] = target: Receptor tyrosine-protein kinase erbB-2 (Homo sapiens) (UniProt P04626); experiment: Inhibition of HER2 signaling in human SK-BR-3 cells up to 24 hrs; type: cell-based; how it was run: as §2
Receptor tyrosine-protein kinase erbB-2 (Homo sapiens), sequence (P04626 whole entry): as the sequence (P04626 whole entry, looked up) above

Mus musculus [8] = experiment: Toxicity against C57BL/6J mouse assessed as weight loss at 30 to 75 mg/kg, ip administered as single dose measured after 24 hrs; type: organism-based; parameters: dose 30-75 mg/kg, route intraperitoneal; details: in vivo; how it was run: as §1
[9] = target: Fatty acid synthase (Homo sapiens) (UniProt P49327); experiment: Inhibition of FASN in human SK-BR-3 cells assessed as oxidation of NADPH at 4 uM after 24 hrs by Spectrophotometric analysis relative to control; type: cell-based
Fatty acid synthase (Homo sapiens), sequence (P49327 whole entry, looked up): as the sequence (P49327 whole entry, looked up) above

NCI-H460 = experiment: Cytotoxicity against human H460 cells; type: functional, cell-based; how it was run: as §3
A-431 = experiment: Cytotoxicity against human A431 cells; type: functional, cell-based; how it was run: as §3
[10] = Selectivity ratio of IC50 for human HL7702 cells to IC50 for human SKBR3 cells; type: ADME, cell-based; details: HL7702 cells (normal) versus SKBR3 cells, read-out: Ratio IC50
SK-BR-3 [11] = experiment: Cytotoxicity against human SKBR3 cells; type: functional, cell-based
How it was run: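 SK-Br3 cells (McCoy's 5A, 10% FBS) in MTT assay: seeded at 5 or 7 x 10³ cells/well, attached overnight, exposed 48 h to a range of concentrations. MTT 3 h at 37 °C, formazan in DMSO, absorbance at 570 or 540 nm. IC50 as mean±SEM of two independent experiments in triplicate.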

ZR-75-1 = experiment: Cytotoxicity against human ZR-75-1 cells; type: functional, cell-based; how it was run: as §3
A549 = experiment: Cytotoxicity against human A549 cells; type: functional, cell-based; how it was run: as §3
SK-BR-3 [12] = experiment: Effect on total HER2 protein levels in human SKBR3 cells up to 6 hrs by ELISA; type: functional, cell-based
SK-BR-3 [13] = experiment: Effect on total HER protein levels in human SKBR3 cells up to 24 hrs; type: functional, cell-based; how it was run: as §2
[14] = target: Carnitine O-palmitoyltransferase 1, liver isoform (Rattus norvegicus, UniProt P32198); experiment: Stimulation of rat CPT1A expressed in Pichia pastoris mitochondrial using [3H]carnitine after 3 mins by forward exchange method; type: ADME; details: 0.05 h
How it was run: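 Mitochondria isolated from GS115 Pichia pastoris expressing rat CPT1A, used in a forward exchange assay with 200 µM inhibitor, 2 mM L-[³H]carnitine, 80 µM palmitoyl-CoA, 20 mM HEPES pH 7.0, 1% fatty-acid-free albumin and 40-75 mM KCl. Incubated 3 min at 30 °C, stopped with perchloric acid, butanol-extracted [³H]palmitoylcarnitine counted. Mean±SEM of at least three independent mitochondrial preparations.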

FASN/HER2 (Homo sapiens) [15] = target: T1, FASN/HER2 (Homo sapiens); experiment: Inhibition of FASN/HER2 in human SK-BR-3 cells assessed as reduction in p-ERK1/2 levels after 6 hrs by Western blot analysis; type: cell-based; how it was run: as §2
[16] = Antiproliferative activity against human HMEpC cells; type: cell-based; how it was run: as §3
SK-BR-3 [17] = experiment: Cytotoxicity against human SKBR3 cells after 48 hrs by MTT assay; type: functional, cell-based; details: SK-BR-3, 48 h; how it was run: as §3
Mus musculus [18] = experiment: Toxicity against C57BL/6J mouse assessed as altered behaviour at 30 to 75 mg/kg, ip administered as single dose measured after 24 hrs; type: organism-based; parameters: dose 30-75 mg/kg, route intraperitoneal; details: in vivo; how it was run: as §1
AU565 = experiment: Cytotoxicity against human AU565 cells; type: functional, cell-based; how it was run: as §3
[19] = Antiproliferative activity against human HL7702 cells; type: cell-based; details: L02; how it was run: as §3
SK-HEP1 = experiment: Cytotoxicity against human SKHEP1 cells; type: functional, cell-based; how it was run: as §3
MCF7 = experiment: Cytotoxicity against human MCF7 cells; type: functional, cell-based; how it was run: as §3
MDA-MB-231 = experiment: Cytotoxicity against human MDA-MB-231 cells; type: functional, cell-based; how it was run: as §3
[20] = Selectivity ratio of IC50 for human HMEpC cells to IC50 for human SKBR3 cells; type: ADME, cell-based, SK-BR-3; details: HMEpC cells (normal) versus SKBR3 cells, read-out: Ratio IC50
Bel-7402 = experiment: Cytotoxicity against human Bel7402 cells; type: functional, cell-based; how it was run: as §3
SK-BR-3 [21] = experiment: Induction of apoptosis in human SKBR3 cells assessed as cleavage of PARP by Western blot analysis; type: functional, cell-based; details: TDE = time-dependent effect
How it was run: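 SK-Br3 cells treated for up to 48 h, then immunoblotted for PARP on a 4-12% SDS gel. Intact PARP at 116 kDa, cleavage fragment at 89 kDa. Chemiluminescent detection with β-actin reprobe as loading control. At least two independent experiments.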

HCT-116 = experiment: Cytotoxicity against human HCT116 cells; type: functional, cell-based; how it was run: as §3
SK-OV-3 = experiment: Cytotoxicity against human SKOV3 cells; type: functional, cell-based; how it was run: as §3
[22] = target: Receptor tyrosine-protein kinase erbB-2 (Homo sapiens) (UniProt P04626); experiment: Inhibition of HER2 phosphorylation in human SK-BR-3 cells after 2 hrs by Western blot analysis; type: cell-based; how it was run: as §2
SK-BR-3 [23] = experiment: Effect on total ERK1/2 protein levels in human SKBR3 cells up to 24 hrs; type: functional, cell-based; how it was run: as §2
[24] = target: Receptor tyrosine-protein kinase erbB-2 (Homo sapiens) (UniProt P04626); experiment: Inhibition of HER2 phosphorylation in human SK-BR-3 cells after 6 hrs by Western blot analysis; type: cell-based
How it was run: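 SK-Br3 cells treated for 6, 12 or 24 h, harvested with trypsin-EDTA, lysed in Tris-HCl pH 7.5/EDTA/NaCl/PMSF buffer at 4 °C. Equal protein run on 3-8% SDS-PAGE and transferred to nitrocellulose. Membranes probed overnight at 4 °C with anti-phospho-HER2 mouse monoclonal, then peroxidase secondary and chemiluminescence. Re-probed for β-actin as loading control. Gels are representative of at least two independent experiments.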

SK-BR-3 [25] = experiment: Effect on total HER2 protein levels in human SKBR3 cells up to 6 hrs by Western blot analysis; type: functional, cell-based; how it was run: as §2
SK-BR-3 [26] = experiment: Cytotoxicity against human SKBR3 cells transfected with FASN specific siRNA assessed as cell death up to 10 uM by MTT assay; type: functional, cell-based
How it was run: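 SK-Br3 cells transfected with a pool of three FASN-specific siRNAs (72 h), run alongside control-transfected cells. MTT viability read after 24 h compound exposure instead of 48 h. Knockdown checked by FASN immunoblot with β-actin. Mean±SEM of three experiments in duplicate; Student's t-test against the same concentration in control-transfected cells.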

Mus musculus [27] = experiment: Toxicity against C57BL/6J mouse assessed as signs of suffering at 30 mg/kg, ip administered as single dose measured after 24 hrs; type: organism-based; parameters: dose 30 mg/kg, route intraperitoneal; details: in vivo; how it was run: as §1
Mus musculus [28] = experiment: Toxicity against C57BL/6J mouse assessed as weight loss at 30 mg/kg, ip administered as single dose measured after 24 hrs; type: organism-based; parameters: dose 30 mg/kg, route intraperitoneal; details: in vivo; how it was run: as §1
[29] = target: Fatty acid synthase (Homo sapiens) (UniProt P49327); experiment: Inhibition of FASN in human SK-BR-3 cells assessed as oxidation of NADPH at 31 uM after 24 hrs by Spectrophotometric analysis relative to control; type: cell-based
[30] = target: Fatty acid synthase (Homo sapiens) (UniProt P49327); experiment: Inhibition of FASN in human SK-BR-3 cells assessed as oxidation of NADPH at 22 uM after 24 hrs by Spectrophotometric analysis relative to control; type: cell-based

O=C(Oc1ccc(-c2ccc(OC(=O)c3cc(O)c(O)c(O)c3)cc2)cc1)c1cc(O)c(O)c(O)c1
Activity (Mus musculus [1]): Non-toxic | inhibition (FASN/HER2 (Homo sapiens) [2]): Active | Activity (SK-BR-3 [3]): inactive | Activity (Mus musculus [4]): Non-toxic | Activity (Mus musculus [5]): Non-toxic | IC50 (BT-20): 17 µM | IC50 [6]: 14 µM | IC50 (HepG2): 70 µM | IC50 (PANC-1): 2.1 µM | inhibition [7]: Active | Activity (Mus musculus [8]): Non-toxic | inhibition [9]: 90% | IC50 (NCI-H460): 9 µM | IC50 (A-431): 1.4 µM | selectivity ratio [10]: 10 | IC50 (SK-BR-3 [11]): 4 µM | IC50 (ZR-75-1): 1.9 µM | IC50 (A549): 17 µM | Activity (SK-BR-3 [12]): inactive | Activity (SK-BR-3 [13]): inactive | Activity [14]: Non-toxic | inhibition (FASN/HER2 (Homo sapiens) [15]): Active | IC50 [16]: 31 µM | IC50 (SK-BR-3 [17]): 4 µM | Activity (Mus musculus [18]): Non-toxic | IC50 (AU565): 24 µM | IC50 [19]: 41 µM | IC50 (SK-HEP1): 56 µM | IC50 (MCF7): 3.8 µM | IC50 (MDA-MB-231): 5 µM | selectivity ratio [20]: 8 | IC50 (Bel-7402): 40 µM | Activity (SK-BR-3 [21]): tde | IC50 (HCT-116): 4 µM | IC50 (SK-OV-3): 5 µM | inhibition [22]: Active | Activity (SK-BR-3 [23]): inactive | inhibition [24]: Active | Activity (SK-BR-3 [25]): inactive | Activity (SK-BR-3 [26]): inactive

C=C1C(=O)O[C@H](CCCCCCCC)[C@H]1C(=O)O (relative stereo)
Activity (Mus musculus [27]): Toxic | Activity (Mus musculus [28]): 21%

O=C(Oc1cc2c(c(OC(=O)c3cc(O)c(O)c(O)c3)c1)CCCC2)c1cc(O)c(O)c(O)c1
inhibition [29]: inactive | IC50 (SK-BR-3 [17]): 31 µM

O=C(O[C@H]1CC[C@@H](OC(=O)c2cc(O)c(O)c(O)c2)c2ccccc21)c1cc(O)c(O)c(O)c1
IC50 (SK-BR-3 [17]): 22 µM | inhibition [30]: inactive
